# High-throughput results deposited in PubChem by several laboratories.
# APJ ag = agonists of human apelin receptor APJ, primary screen, CHO-K1 cells, PathHunter beta-arrestin, luminescence; AID 2520, 2010; 330,000 compounds, 0.11% hits; 0% DMSO wells, 100% apelin; activation, % at 20 µM;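 active = activation more than six SD over the plate average, tested at 20 µM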;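 note: 0% = DMSO alone and 100% = apelin-13 at 10 nM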
# Target sequence (P35414 whole entry, looked up): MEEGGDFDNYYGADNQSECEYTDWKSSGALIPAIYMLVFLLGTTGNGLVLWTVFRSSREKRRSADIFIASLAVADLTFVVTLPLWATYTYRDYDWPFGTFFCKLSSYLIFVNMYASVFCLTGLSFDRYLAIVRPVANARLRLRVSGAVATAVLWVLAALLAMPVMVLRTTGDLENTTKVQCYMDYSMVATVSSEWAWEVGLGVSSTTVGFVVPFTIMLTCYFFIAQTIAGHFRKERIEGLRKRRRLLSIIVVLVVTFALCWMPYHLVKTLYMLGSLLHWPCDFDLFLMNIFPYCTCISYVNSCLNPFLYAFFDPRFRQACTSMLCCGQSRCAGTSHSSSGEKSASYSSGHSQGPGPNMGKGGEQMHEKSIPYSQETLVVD
#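 Assay system – PathHunter CHO-K1 APJ (AGTRL-1) beta-arrestin reporter cells · Compound – one dose, 20 µM compound, 1% DMSO · Timing – compound 90 min 25 °C, reagent 1 h · Measured by – luminescence from split beta-galactosidase complementation, Galacton Star/Emerald II substrate · Measure – beta-arrestin recruitment to APJ as agonist activity, luminescent signal · Benchmarks – DMSO vs Apelin-13 10 nM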
# CXCR6 block = CXCR6 receptor inhibitors, primary screen, cell-based, beta-arrestin, luminescence, CHO-K1 PathHunter, 1536-well; C-X-C chemokine receptor type 6 (Homo sapiens), O00574; inhibition, % at 20 µM; 360,000 compounds, 0.36% hits; in the data active = inhibition above about 34%, passing the limit was not always enough;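 note: antagonist mode with CXCL16 agonist at 10 nM final; 0% = 10 nM CXCL16 with DMSO and 100% = unstimulated wells without agonist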
# APJ antag = antagonists of human apelin receptor APJ, primary screen, CHO-K1 cells, beta-arrestin complementation, luminescence | P35414 | inhibition, % at 20 µM | 330,000 compounds, 0.32% hits;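 active = inhibition above about 40% at 20 µM, limit read from the data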;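 note: cells challenged with 10 nM apelin-13 agonist together with compound; plate controls were apelin-13 plus DMSO wells for no effect and DMSO wells lacking apelin-13 for full effect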
# B2AR ag = beta2AR agonists driving receptor internalization, primary screen, cell-based, FAP fluorogen, flow cytometry | Beta-2 adrenergic receptor (Homo sapiens), P07550 | Am2.2-beta2AR cells | response, % (test concentration not listed) | 340,000 compounds, 0.43% hits | AID 504454, 2011;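 active = response above a set limit, near 3 SD of response in nonfluorescent compounds, cut at about 42% in these data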
# CCR6 antag = CCR6 receptor antagonists, primary screen, cell-based, CHO-K1, luminescence, beta-arrestin, uHTS; 340,000 compounds, 0.49% hits; AID 493098, 2011; inhibition, % at 20 µM; CHO-K1 CCR6 PathHunter beta-arrestin, CCL20-stimulated; C-C chemokine receptor type 6 (Homo sapiens), P51684;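 active = compounds whose inhibition of the agonist-driven luminescence signal at 20 µM reaches about 50%, limit read from the data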;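 note: cells stimulated with CCL20 at 14 nM final; plate controls were DMSO with CCL20 for no effect and DMSO without agonist for full effect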
# EBI2 block = EBI2 receptor antagonists, beta-arrestin recruitment, primary screen, cell-based, luminescence, 7a,25-OHC stimulation, uHTS | G-protein coupled receptor 183 (Homo sapiens), P32249 | 7a,25-OHC stimulated | inhibition, % at 5 µM | 360,000 compounds, 0.81% hits | AID 651636, 2012; in the data active = inhibition above about 38%;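 note: enzyme fragment complementation signal reports receptor beta-arrestin coupling in cells; 0% = agonist plus DMSO wells and 100% = wells without agonist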
# * marks the source's active call; other numbers are inactive results; . = no result shown. This is a sample that favours compounds with a hit; in the whole collection about 1.8% have one here.
SMILES,APJ ag,CXCR6 block,APJ antag,B2AR ag,CCR6 antag,EBI2 block
COc1ccc([C@H]2CC(=O)C=C(c3cccc(C(F)(F)F)c3)C2)cc1,-2.5,-9.5,3.4,-5.9,16.9,22.1
Brc1cccc(-c2nc3c4ccccc4ccn3c2Cc2ccsc2)c1,.,5.1,.,.,.,14.0
COc1ccc(S(=O)(=O)Nc2ccc(-n3cnnn3)cc2)cc1[N+](=O)[O-],-4.9,-0.4,8.4,6.3,13.1,-4.2
COc1ccc2cc(/C=C/C(=O)N3CCN(CC(=O)N4CCCCCC4)CC3)ccc2c1,1.6,-1.9,0.6,5.3,0.2,60.5*
CS(=O)(=O)c1ccc(C(=O)OCc2nnc(-c3ccc(Cl)cc3)o2)cc1[N+](=O)[O-],1.3,14.8,18.6,93.4*,5.8,20.4
Cc1ccc(C)c(N=Nc2nc3ccccc3n2C)c1,-10.2,27.7*,14.8,4.7,31.6,41.5
COc1ccc(CCCNC(=O)C2(C)Cc3c(-c4ccc5c(c4)OCO5)ccnc3O2)cc1 (centres undefined),.,5.2,.,.,.,22.0
Oc1ccc(Nc2nc(NCC3CCCO3)c3ccccc3n2)cc1 (centres undefined),2.6,3.1,30.1,10.2,13.2,0.2
Cc1nc(NC(=O)CSc2nnnn2Cc2ccccc2)sc1C,-1.4,-11.2,-3.6,-3.8,85.8*,4.3
C[C@H](CO)N1C[C@H](C)[C@H](CN(C)S(=O)(=O)c2ccc3ccccc3c2)OCc2cnnn2CCCC1=O,.,-3.2,.,.,.,0.6
Nc1nc(Cn2nnc(-c3ccccc3F)n2)nc(N2CCOCC2)n1,-3.3,-3.2,-1.0,51.6*,-25.3,4.6
CCCCn1c(N)c(N(Cc2ccccc2)C(=O)COc2ccccc2F)c(=O)[nH]c1=O,-6.2,-5.8,-0.6,-11.0,1.5,13.2
O=C(N/N=C/c1cc([N+](=O)[O-])cc([N+](=O)[O-])c1O)C(O)(c1ccccc1)c1ccccc1,-5.0,39.3*,23.6,-3.3,31.9,6.8
O=C(CS(=O)CC(=O)Nc1cccnc1)Nc1ccc(F)cc1 (centres undefined),-0.2,-4.5,0.6,-3.7,7.7,-1.5
CCCn1cnc2c(sc3nc4c(cc32)CSC(C)(C)C4)c1=O,1.9,-5.3,-0.7,-13.5,-6.1,3.9
CN(C)CC1CCC/C(=C\c2ccc(OC(=O)/C=C/c3ccccc3)cc2)C1=O (centres undefined),.,33.9,.,-29.0,62.5*,3.9
CCOc1cc(/C=N/Nc2cc(C)nc(-n3nc(C)cc3C)n2)ccc1O,-15.5,110.1*,106.2*,10.0,116.4*,97.5*
CNc1c(C(=O)O)ccc2c1C(=O)c1ccccc1C2=O,-1.5,33.6,-4.6,6.1,52.6*,-3.0
O=C(Nc1cc(S(=O)(=O)Nc2ccccc2Cl)ccc1O)c1sc2cc(Cl)ccc2c1Cl,-1.6,25.5,13.3,0.1,75.5*,8.5
Cc1cc2c(C)nc(N/N=C/c3ccc([N+](=O)[O-])cc3)nc2o1,.,3.6,.,4.2,108.2*,0.7
COc1ccc(S(=O)(=O)N2CCC(C(=O)NN3CCCCC3)CC2)cc1OC,-4.0,1.0,-4.7,-0.9,-4.8,-2.1
CCOC(=O)N1CCN(C(=O)c2ccc(Cn3c(=S)[nH]c4cc(OCC)c(OCC)cc4c3=O)cc2)CC1,26.9*,-8.5,-3.5,4.4,-28.6,-34.0
COc1ccc(N2CCN(C(c3cccs3)C(C)NC(=O)C(=O)N3CCCCC3)CC2)cc1 (centres undefined),3.8,3.5,-16.8,70.4*,4.6,-2.6
CC(C)c1ccc(OCC(=O)Nc2ccc(S(=O)(=O)Nc3ccccn3)cc2)cc1,-0.8,-6.8,11.4,0.2,6.3,-0.8
O=C(Nc1ccccc1N1CCOCC1)c1ccc(Br)o1,-4.1,1.4,4.3,2.5,50.7*,7.1
SMILES,APJ ag,CXCR6 block,APJ antag,B2AR ag,CCR6 antag,EBI2 block
CC1(C)Cc2cccc(OCC(=O)Nc3cc(S(C)(=O)=O)ccc3Cl)c2O1,-2.0,-4.2,-5.7,4.4,11.1,0.4
O=C1C(Br)=C(c2ccccc2)C(c2ccccc2)=C1c1ccccc1,.,20.8,.,22.6,68.3*,49.1*
COc1cc(/C=C2/CC/C(=C/c3ccc(O)c(OC)c3)C2=O)ccc1O,-5.8,55.4*,1.9,-12.4,61.5*,14.8
O=[N+]([O-])c1cnc(Sc2ccncn2)c([N+](=O)[O-])c1,.,100.2*,.,.,.,-11.8
CCOC(=O)N=Nc1c(O)n(CC(=O)OC)c2ccccc12,-2.4,-1.9,1.8,1.6,11.6,4.4
Cc1cc2c(cc1C)NC(c1c(C)n(C)n(-c3ccccc3)c1=O)C1=C(CC(C)(C)CC1=O)N2 (centres undefined),-1.0,12.5,7.8,-9.8,77.1*,16.4
COCCn1nnnc1C(c1cccs1)N1CCN2CCCC2C1 (centres undefined),-4.2,2.9,0.4,1.9,-3.2,9.2
CCOc1ccc2oc(C(=O)N3CCN(c4ccccn4)CC3)c(C)c2c1,3.5,-2.1,8.7,6.2,8.3,62.8*
Cc1ccc(S(=O)(=O)NNC(=O)CCC(=O)Nc2ccccc2Cl)cc1,4.0,4.7,-1.5,-2.0,-8.6,-3.1
COc1ccccc1C=CC(=O)C=Cc1ccccc1OC,.,4.2,.,14.5,20.5,3.2
CCCCCCCCCC[N+](C)(C)CC/C=C1/c2ccccc2Sc2ccc(Cl)cc21,0.8,48.8*,11.7,1.5,-4.1,-0.9
CN(C)C(=O)c1cccc(COc2ccc(N3C(N)=NC(N)=NC3(C)C)cc2Cl)c1,.,-4.3,.,.,.,-4.9
Cc1cc(=O)n2nc(N3CCCC(C(=O)NC4CCC(C)CC4)C3)sc2n1 (centres undefined),-5.6,-3.2,16.2,0.8,24.7,5.8
COc1ccc(-c2cc(C(=O)N3CCCCCC3)c3ccccc3n2)cc1,7.7,3.5,-59.5,3.5,26.0,3.8
Cc1cccc(CS(=O)(=O)c2nnc([C@H](Cc3ccccc3)NC(=O)OC(C)(C)C)o2)c1,-0.4,61.1*,14.4,61.2*,90.7*,20.0
COc1cc(/C=C2/C(=O)NN(c3cccc(Cl)c3)C2=O)cc(OC)c1O,-7.8,38.8,34.0,-44.2,52.4*,6.0
Cc1ccc(S(=O)(=O)N2CCCCC2)cc1NC(=O)c1ccc(=O)[nH]c1,.,8.2,.,.,.,0.0
